{
  "source": "paper PMC7119000",
  "about": "(Phytomedicine, 2013)",
  "key": {"[1]": {"type": "in vivo, rat", "details": "for AUC(0-t) / Cmax / Tmax: male, SD, rat, plasma, po"}, "[2]": {"assay": "In vitro Caco-2 cell monolayer transport, apical-to-basolateral", "type": "in vitro ADME, human", "details": "human, Caco-2", "method_in_brief": "(§1)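 Caco-2 cells grown in high-glucose DMEM with 10% FBS and 1% nonessential amino acids at 37 °C, 5% CO2. Seeded at 1.0 × 10^5 cells/cm2 on 4.2 cm2 inserts. Monolayers with TEER >250 Ω cm2 were HBSS-washed and preincubated 1 h at 37 °C. Compound was loaded apically, with samples taken at 0–4 h. Analysed by UPLC–MS/MS; Papp = (dQ/dt)/(A × C0).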"}, "Caco-2 cell monolayers [3]": {"test_system": "Caco-2 cell monolayers", "assay": "In vitro Caco-2 cell monolayer transport, apical-to-basolateral", "type": "in vitro ADME, human", "details": "for Apically loaded amount retained on the apical side: Caco-2 cell transport, authors' unpublished data", "method_in_brief": "as §1"}, "Caco-2 cell monolayers [4]": {"test_system": "Caco-2 cell monolayers", "details": "flavonoids glucosides; ref the previous report; cited from earlier work"}},
  "note": "Like-named read-outs stand apart in the source and are kept apart here.",
  "data": [
    {"compound": "O=C(/C=C/c1ccc(O)c(O)c1)O[C@@H]1C[C@](O)(C(=O)O)C[C@@H](O)[C@H]1O", "note": "[Chlorogenic acid]", "values": [
      {"measurement": "AUC(0-t)", "setting": "[1]; 25 mg/kg", "value": 658, "unit": "ng·h/mL"},
      {"measurement": "Cmax", "setting": "[1]; 25 mg/kg", "value": "284 ± 76.8", "unit": "ng/mL"},
      {"measurement": "Tmax", "setting": "[1]; 25 mg/kg", "value": 13.8, "unit": "min"},
      {"measurement": "AUC(0-t)", "setting": "[1]; 10 ml/kg", "value": 541, "unit": "ng·h/mL"},
      {"measurement": "Cmax", "setting": "[1]; 10 ml/kg", "value": "236 ± 61.2", "unit": "ng/mL"},
      {"measurement": "Tmax", "setting": "[1]; 10 ml/kg", "value": 30, "unit": "min"},
      {"measurement": "AUC increased to, compared to control", "setting": "[1]; with COS 25 mg/kg, rats, oral", "value": 122, "unit": "%"},
      {"measurement": "Papp A→B at 4 h", "setting": "[2]", "value": "19 ± 3.35", "unit": "×10⁻⁶ cm/s"},
      {"measurement": "Papp-value increased to, compared to control", "setting": "Caco-2 cell monolayers [3]; with addition of 0.1% (w/v) of COS", "value": 9800, "unit": "%"}
    ]},
    {"compound": "O=c1cc(-c2ccc(O)c(O)c2)oc2cc(O[C@@H]3O[C@H](CO)[C@@H](O)[C@H](O)[C@H]3O)cc(O)c12", "note": "[Galuteolin]", "values": [
      {"measurement": "Absorption into Caco-2 cell", "setting": "Caco-2 cell monolayers [4]", "value": "cannot be well absorbed"},
      {"measurement": "Apically loaded amount retained on the apical side", "setting": "Caco-2 cell monolayers [3]", "value": "about 100%"}
    ]},
    {"compound": "O=c1c(O[C@@H]2O[C@H](CO)[C@H](O)[C@H](O)[C@H]2O)c(-c2ccc(O)c(O)c2)oc2cc(O)cc(O)c12", "note": "[Hyperoside]", "values": [
      {"measurement": "Absorption into Caco-2 cell", "setting": "Caco-2 cell monolayers [4]", "value": "cannot be well absorbed"}
    ]},
    {"compound": "O=c1cc(-c2ccc(O)c(O)c2)oc2cc(O[C@@H]3O[C@H](CO)[C@H](O)[C@H](O)[C@H]3O)cc(O)c12", "note": "[Luteolin-7-o--β-D-galactoside]", "values": [
      {"measurement": "Absorption into Caco-2 cell", "setting": "Caco-2 cell monolayers [4]", "value": "cannot be well absorbed"}
    ]},
    {"compound": "C[C@@H]1O[C@@H](OC[C@H]2O[C@@H](Oc3c(-c4ccc(O)c(O)c4)oc4cc(O)cc(O)c4c3=O)[C@H](O)[C@@H](O)[C@@H]2O)[C@H](O)[C@H](O)[C@H]1O", "note": "[Rutin]", "values": [
      {"measurement": "Absorption into Caco-2 cell", "setting": "Caco-2 cell monolayers [4]", "value": "cannot be well absorbed"},
      {"measurement": "Apically loaded amount retained on the apical side", "setting": "Caco-2 cell monolayers [3]", "value": "about 100%"}
    ]},
    {"compound": "O=c1c(O[C@@H]2O[C@H](CO)[C@H](O)[C@H](O)[C@H]2O)c(-c2ccc(O)c(O)c2)oc2cc(O)cc(O)c12", "note": "[hyperin]", "values": [
      {"measurement": "Apically loaded amount retained on the apical side", "setting": "Caco-2 cell monolayers [3]", "value": "about 100%"}
    ]}
  ]
}
